# IEC-6 tox – cytotoxicity in IEC-6 intestinal epithelial cells, primary screen, cytotoxicity control for KLF5 inhibitor project, cell-based, luminescence; IEC-6 cytotoxicity, luminescence viability; inhibition, % at 5 µM; 290,000 tested, 0.78% active; AID 1825, 2009; in the data active means inhibition above about 22%;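 further: 0% = plate median of test compound wells and 100% = cytotoxic reference compound wells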
# APP 5UTR inh – inhibitors of APP translation via 5'UTR reporter, primary screen, APP 5'UTR luciferase, SH-SY5Y cells. SH-SY5Y APP 5'UTR-luciferase reporter, luminescence. inhibition, % at 2 µM. 190,000 tested, 0.82% active;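 active means inhibition above a set limit, derived from the sample mean plus 3 SD, cut at about 45% in these data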
# bCat nuc transl – modulators of beta-catenin nuclear translocation, primary screen, imaging, HeLa cells, immunofluorescence, high-content; nuclear translocation activity, % at 5 µM; 190,000 tested, 0.3% active; AID 1665, 2009;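 active means nuclear translocation activity above 50% at 5 µM, with a well cell count of 50 or more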;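 further: per-cell ratio of nuclear to cytoplasmic median beta-catenin stain intensity; plate controls were DMSO negative control for no effect and GSK-3 inhibitor IX positive control for full effect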
#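 Read-out: Nuclear/cytoplasmic beta-catenin signal ratio, % activation | Assay system: Human HeLa cell line | Times: 24 h compound exposure at 37°C, 5% CO2 | Signal: Fluorescence imaging of beta-catenin antibody stain plus DAPI | Dosing: 5 µM primary, 0.02–20 µM confirmation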
# Ba/F3 V617F tox – reduced viability of JAK2V617F-dependent Ba/F3 cells, primary screen, JAK2V617F inhibitor project, cell-based, Ba/F3 EpoR-JAK2V617F, luminescence | ATP luminescence | inhibition, % at 5.6 µM | 220,000 tested, 1.1% active;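 active means inhibition above the campaign mean plus 3 SD over all tested compounds, cut at about 24% in these data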;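 further: cytokine-independent growth of Ba/F3 cells driven by EpoR plus mutant JAK2; 0% = DMSO-treated cells and 100% = JAK inhibitor I control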
# BaF3 tox – parental Ba/F3 cell viability inhibition, counter-screen for JAK2V617F inhibitor project, murine pro-B, CellTiter-Glo luminescence | AID 1486, 2009 | CellTiter-Glo ATP luminescence | inhibition, % at 5.6 µM | 220,000 tested, 1.1% active;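 active means inhibition above a per-campaign cutoff, the mean inhibition of all tested compounds plus 3 SD, cut at about 27% in these data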;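 further: 0% = DMSO wells and 100% = JAK Inhibitor I control wells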
# MT stabilizer – microtubule stabilizers in HeLa cells, primary screen, imaging, high-content imaging; % tubulin-high responders, % at 10 µM; HeLa tubulin immunostaining HCS, 24 h; share of cells brighter than vehicle mean+2SD; 200,000 tested, 0.83% active; AID 2205, 2009;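 active means plate Z-score above 3 for both tubulin-high and condensed-nucleus cell shares, with cell loss under 80%, at 10 µM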;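 further: anti alpha tubulin signal scored within the nucleus-defined area of each cell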
# Active calls of the source: *; / = no result given. Hits are enriched below; roughly 2.2% of the tested compounds scored in any of these assays.
SMILES,IEC-6 tox,APP 5UTR inh,bCat nuc transl,Ba/F3 V617F tox,BaF3 tox,MT stabilizer
O=C(CSc1nnc(COc2cccc3cccnc23)o1)N1CCc2ccccc21,0.7,6.7,-3.0,0.3,94.4*,2.2
CCOC(=O)C(CC)n1cnc2c(nnn2-c2cccc(OC)c2)c1=O (centres undefined),5.7,/,/,/,/,/
COc1cccc(C2CC(c3cccs3)=NN2C(=O)CSc2nc3c(cnn3-c3ccc(F)cc3)c(=O)[nH]2)c1OC (centres undefined),-4.9,55.1*,-1.5,-3.0,1.0,5.1
CN(C)c1cccc(C(=O)Nc2cccc(S(=O)(=O)NC3=NCCC3)c2)c1,-1.5,/,/,/,/,/
COc1ccc(CNC(=O)C/C(C)=N/NC(=O)Cc2ccc(OC)c(OC)c2)cc1,10.2,7.0,-0.4,3.9,7.9,3.0
COC(=O)/C=C/c1ccc2c(c1)OCO2,-0.9,10.7,1.6,1.6,9.0,2.1
CCOC(=O)c1c(C)[nH]c2ccc(O)cc12,-5.9,50.1*,0.9,4.3,5.1,2.5
COC(=O)c1ccccc1NC(=O)Cn1c(-c2nonc2N)nc2ccccc21,34.7*,95.1*,26.9,50.0*,49.6*,18.5*
COc1ccc(/C=C(\NC(=O)c2ccc([N+](=O)[O-])cc2)C(=O)NCCCN2CCOCC2)cc1,0.9,/,/,/,/,/
Cc1cc(Br)ccc1NC(=O)CNC(=O)Cn1ncc(Cl)c(Cl)c1=O,6.4,96.2*,-2.3,2.7,7.6,2.8
CCCC[C@@H](CNC)NC[C@H](Cc1ccc(O)cc1)NCCc1ccc(OCC)cc1,2.0,/,/,/,/,/
COc1ccc(S(=O)(=O)Oc2ccccc2C(=S)N2CCOCC2)cc1,-1.1,/,/,/,/,/
CC(=O)Nc1ccc(S(=O)(=O)N(C)c2ccccc2)cc1,-0.4,-11.4,3.2,-1.4,-0.9,3.3
O=C(NNC(=O)c1oc2ccccc2c1-n1cccc1)c1ccco1,-9.0,2.1,2.2,-0.9,-1.1,4.4
Cc1cc(Nc2ccccc2Cl)nc(-c2ccccc2O)n1,-9.4,/,/,/,/,/
Cc1cccc(N2CC(O)(c3cccs3)[N+]3=C2CCCC3)c1 (centres undefined),11.3,-9.2,-1.2,26.0*,36.0*,4.5
Cc1cc(NC(=O)COC(=O)c2ccc(S(=O)(=O)N3CCCc4ccccc43)cc2)no1,2.2,92.2*,69.9*,62.6*,49.4*,34.5*
Cc1cc(/C=N/Nc2nc(N3CCOCC3)nc(N3CCOCC3)n2)c(C)n1-c1ccccc1,-3.4,17.1,0.0,-3.0,5.5,3.1
O=C(CN1CCN(c2ccc(F)cc2)CC1)Nc1nccs1,-6.3,/,/,/,/,/
CCOC(=O)c1ccc(NC(=O)c2cc3c(s2)CCC3)cc1,-6.0,/,0.5,-4.1,1.9,/
COC(=O)c1[nH]nc(C(=O)OC(C)(C)C)c1-c1ccccc1,-2.5,7.8,0.5,0.9,3.9,4.2
Cc1ccc(NC(=S)N/N=C/c2c(Cl)cccc2Cl)c(C)c1,13.0,95.4*,99.4*,69.8*,71.9*,13.4*
Cc1cc(N2CCCCC2)nc(NCc2ccccc2)n1,20.7,5.7,2.2,7.1,7.7,17.3*
CC1CCCC(NC(=O)CSc2ccc(F)cc2)C1C (centres undefined),3.8,-4.0,0.0,-2.2,6.2,2.1
Oc1ccc(CN2CCCCC2)c2cccnc12,2.1,88.1*,-4.5,86.2*,62.1*,4.5
SMILES,IEC-6 tox,APP 5UTR inh,bCat nuc transl,Ba/F3 V617F tox,BaF3 tox,MT stabilizer
Cc1cccc(Nc2nc(N)nc(-c3oc4ccccc4c3C)n2)c1,11.5,/,27.4,-4.6,3.8,/
COc1cccc(CNS(=O)(=O)c2ccc3c(c2)C(C)(C)C(=O)N3C)c1,0.9,/,/,/,/,/
Cc1ccc(-c2cc3cccc[n+]3cc2-c2ccc(C)cc2)cc1,27.6*,6.2,-2.8,95.7*,78.8*,2.4
CCOc1ccc2nc(COC(=O)c3ccncc3)c(C(=O)c3ccccc3)[n+]([O-])c2c1,-2.5,/,-1.5,-3.8,0.5,/
COc1ccc2cc3[n+](cc2c1OC)CCc1cc2c(cc1-3)OCO2,-9.6,16.8,/,71.7*,62.8*,3.1
COc1cccc(Cn2c(NCc3ccco3)nc3c2c(=O)n(C)c(=O)n3C)c1,10.3,-9.5,-0.4,59.4*,85.9*,3.6

# Source: PubChem BioAssay (several laboratories)
